ChEMBL document CHEMBL1125220 (J Med Chem, 1991)

Columns and labels:
D(2) dopamine receptor [1] = biological target: T1, D(2) dopamine receptor (Rattus norvegicus, UniProt P61169); assay: Compound was tested for its binding affinity towards dopamine receptor D2 by using [3H]domperidone as radioligand
Summary of the method: (§1)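 Rat striatal membranes from frozen tissue, washed and resuspended in 50 mM Tris-HCl with 120 mM NaCl, 5 mM KCl, 2 mM CaCl2, 1 mM MgCl2 (pH 7.4 at 37 °C). Competition binding used [3H]SCH-23390 for D1 and [3H]domperidone for D2. IC50 ± SEM from duplicate or triplicate determinations.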

[2] = biological target: Glutamate receptor ionotropic, NMDA 2C (Rattus norvegicus, UniProt Q00961); assay: (§2) Compound was tested for its affinity towards PCP receptor in rat brain membrane [3H]MK-801 as radioligand; format: cell membranes
D(2) dopamine receptor [3] = biological target: T1, D(2) dopamine receptor; assay: Compound was tested for its binding affinity towards Dopamine receptor D2 by using [3H]domperidone as radioligand
D(1A) dopamine receptor [4] = biological target: T2, D(1A) dopamine receptor (Rattus norvegicus, UniProt P18901); assay: Binding affinity towards Dopamine receptor D1 in rat membranes using [3H]SCH-23390 as radioligand; format: cell membranes
D(1A) dopamine receptor [5] = biological target: T2, D(1A) dopamine receptor; assay: Binding affinity determined in radioreceptor binding assay by using [3H]SCH-23390 radioligand against dopamine receptor D1; summary of the method: as §1
Rattus norvegicus = species: Rattus norvegicus; assay: as §2

T1 sequence (P61169 whole entry): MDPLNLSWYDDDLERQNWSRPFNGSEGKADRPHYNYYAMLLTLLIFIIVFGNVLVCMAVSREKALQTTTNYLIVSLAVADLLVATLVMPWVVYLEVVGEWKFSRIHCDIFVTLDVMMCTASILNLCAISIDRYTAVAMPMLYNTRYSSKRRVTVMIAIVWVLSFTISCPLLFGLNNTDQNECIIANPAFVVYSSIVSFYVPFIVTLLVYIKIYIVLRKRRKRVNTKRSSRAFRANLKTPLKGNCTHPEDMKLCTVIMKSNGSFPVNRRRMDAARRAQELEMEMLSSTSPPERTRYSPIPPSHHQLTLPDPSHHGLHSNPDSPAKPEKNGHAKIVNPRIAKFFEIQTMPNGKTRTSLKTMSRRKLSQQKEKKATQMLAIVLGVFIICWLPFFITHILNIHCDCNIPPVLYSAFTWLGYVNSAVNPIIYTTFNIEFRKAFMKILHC
Chain of Glutamate receptor ionotropic, NMDA 2C (Q00961 whole entry): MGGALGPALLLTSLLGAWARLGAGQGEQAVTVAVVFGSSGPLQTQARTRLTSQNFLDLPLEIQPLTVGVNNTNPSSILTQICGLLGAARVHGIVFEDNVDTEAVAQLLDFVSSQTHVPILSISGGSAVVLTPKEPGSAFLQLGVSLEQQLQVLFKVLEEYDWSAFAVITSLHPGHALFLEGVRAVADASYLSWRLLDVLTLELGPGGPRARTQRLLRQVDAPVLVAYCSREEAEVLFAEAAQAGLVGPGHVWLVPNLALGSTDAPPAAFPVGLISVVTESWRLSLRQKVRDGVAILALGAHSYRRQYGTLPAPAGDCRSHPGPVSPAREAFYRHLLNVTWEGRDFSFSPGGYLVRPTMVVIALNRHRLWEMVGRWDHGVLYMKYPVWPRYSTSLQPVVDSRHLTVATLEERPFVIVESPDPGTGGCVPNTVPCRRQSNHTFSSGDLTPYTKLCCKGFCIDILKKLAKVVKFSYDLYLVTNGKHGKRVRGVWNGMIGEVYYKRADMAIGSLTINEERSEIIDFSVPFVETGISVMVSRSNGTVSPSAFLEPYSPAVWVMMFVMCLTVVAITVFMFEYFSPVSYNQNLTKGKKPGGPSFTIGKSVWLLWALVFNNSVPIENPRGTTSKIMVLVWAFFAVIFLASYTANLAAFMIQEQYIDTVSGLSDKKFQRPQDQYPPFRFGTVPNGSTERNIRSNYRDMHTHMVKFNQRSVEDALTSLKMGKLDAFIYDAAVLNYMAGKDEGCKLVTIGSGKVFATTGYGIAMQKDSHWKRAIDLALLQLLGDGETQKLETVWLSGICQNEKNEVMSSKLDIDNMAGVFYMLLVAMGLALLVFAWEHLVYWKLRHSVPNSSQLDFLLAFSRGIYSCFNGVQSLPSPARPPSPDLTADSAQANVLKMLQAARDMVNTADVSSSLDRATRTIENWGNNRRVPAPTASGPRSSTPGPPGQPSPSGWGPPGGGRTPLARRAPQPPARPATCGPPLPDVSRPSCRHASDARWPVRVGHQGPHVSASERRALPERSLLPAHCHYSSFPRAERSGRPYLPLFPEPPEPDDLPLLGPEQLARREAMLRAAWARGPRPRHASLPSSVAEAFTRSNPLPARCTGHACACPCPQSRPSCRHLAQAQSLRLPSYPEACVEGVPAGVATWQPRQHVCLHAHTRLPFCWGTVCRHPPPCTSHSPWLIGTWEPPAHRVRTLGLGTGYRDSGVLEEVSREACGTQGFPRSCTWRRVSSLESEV
T2 sequence (P18901 whole entry): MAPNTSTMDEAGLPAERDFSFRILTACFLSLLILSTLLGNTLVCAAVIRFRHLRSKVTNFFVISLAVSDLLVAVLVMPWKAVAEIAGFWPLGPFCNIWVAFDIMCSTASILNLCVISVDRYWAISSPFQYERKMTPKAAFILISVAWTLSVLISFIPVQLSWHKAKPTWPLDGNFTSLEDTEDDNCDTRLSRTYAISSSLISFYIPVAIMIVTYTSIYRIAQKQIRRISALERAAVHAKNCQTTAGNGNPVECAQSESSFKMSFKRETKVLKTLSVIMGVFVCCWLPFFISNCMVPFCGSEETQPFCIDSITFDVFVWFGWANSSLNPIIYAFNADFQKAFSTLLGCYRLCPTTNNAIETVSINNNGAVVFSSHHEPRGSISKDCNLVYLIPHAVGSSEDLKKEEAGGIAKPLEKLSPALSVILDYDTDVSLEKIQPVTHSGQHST

| Compound | IC50 (D(2) dopamine receptor [1]) [nM] | IC50 [2] [nM] | IC50 (D(2) dopamine receptor [3]) [nM] | IC50 (D(1A) dopamine receptor [4]) [nM] | IC50 (D(1A) dopamine receptor [5]) [nM] | IC50 (Rattus norvegicus) [nM] |
| --- | --- | --- | --- | --- | --- | --- |
| c1ccc(N2CCN(CCCc3ccc4ccccc4c3)CC2)cc1 | 160 | > 10000 | – | – | – | – |
| c1ccc(CCCN2CCC(c3ccccc3)CC2)cc1 | – | > 10000 | 335 | > 10000 | – | – |
| c1ccc(CCCCCN2CCC(c3ccccc3)CC2)cc1 | 210 | > 10000 | – | – | > 10000 | – |
| OC1(c2ccccc2)CCN(CCCc2ccccc2)CC1 | – | – | 1250 | > 10000 | – | > 10000 |
| c1ccc(CCCCN2CCC(c3ccccc3)CC2)cc1 | – | – | 165 | > 10000 | – | > 10000 |
| c1ccc(CCCCN2CCN(c3ccccc3)CC2)cc1 | 45 | > 10000 | – | 2820 | – | – |
